GRIN3A LBD mod: binders of NR3A ligand-binding domain, primary screen, biophysical, differential scanning fluorimetry, uHTS | Glutamate receptor ionotropic, NMDA 3A (GRIN3A) ligand-binding domain | NR3A LBD differential scanning fluorimetry, Tm shift; 0% = protein alone, 100% = glycine-bound protein | Tm shift relative to glycine control, % at 25 µM | hit rate 2.5% among 340,000 | AID 1259313, 2017;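 active means melting temperature shift of at least 10% of the positive control shift, at one fixed dose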
proCasp3 act: activators of human procaspase-3 D3A mutant, primary screen, biochemical, absorbance, PC-3 D3A mutant, single concentration; hit rate 0.11% among 330,000; AID 463141, 2010; Caspase-3 (Homo sapiens), P42574; activation, % at 8.5 µM; recombinant procaspase-3 D3A, Ac-DEVD-pNA absorbance 405 nm;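 active means activation above the mean of all tested compounds plus 3 SD, cut at about 21% in these data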
Target sequence (P42574 whole entry D9A/D28A/D175A): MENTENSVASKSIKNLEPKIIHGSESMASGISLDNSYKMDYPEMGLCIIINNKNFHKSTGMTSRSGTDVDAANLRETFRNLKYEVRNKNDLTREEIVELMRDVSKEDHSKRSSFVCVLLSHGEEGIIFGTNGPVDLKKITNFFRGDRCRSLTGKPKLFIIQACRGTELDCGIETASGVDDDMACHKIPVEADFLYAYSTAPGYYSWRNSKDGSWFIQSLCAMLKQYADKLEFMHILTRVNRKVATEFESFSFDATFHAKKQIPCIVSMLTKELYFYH
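assay system = Procaspase-3 D3A mutant | signal = absorbance at 405 nm, 0 and 120 min | times = 1 h preincubation plus 2 h reaction at 25 °C | repeats = single replicate | read-out = % activation between DMSO and enzyme-spiked controls | medium = Zinc-free HEPES saline buffer with Triton X-100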
MPTP block: mitochondrial permeability transition pore inhibitors, primary screen, biochemical, isolated mouse mitochondria, absorbance. Ca2+ swelling absorbance, 30 min. inhibition, % at 10 µM. hit rate 1.4% among 360,000. AID 602449, 2012;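 active means inhibition of 50% or more, scaled per plate between neutral and stimulator controls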
aDG glyco up: activators of alpha-DG glycosylation, primary screen, uHTS, Pro5-aDG cells, AlphaScreen. alpha-DG glycosylation AlphaScreen (IIH6); 0% Pro5, 100% B10-LARGE cell signal. activation, % at 10 µM. hit rate 0.22% among 360,000. AID 624168, 2012;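 active means activation of at least 8% versus controls, or a plate z-score of at least 8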;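 further: Pro5 are CHO cells carrying HIG-tagged alpha-DG that lacks glycosylation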
proCasp7 act: procaspase-7 activators, primary screen, counter-screen for procaspase-3 activator project, biochemical, absorbance, HTS, human; recombinant procaspase-7, Ac-DEVD-pNA absorbance 405 nm; D23A/D198A/D206A triple mutant, cannot self-cleave; scale: DMSO 0, 5 µM enzyme 100; Caspase-7 (Homo sapiens), P55210; activation, % at 8.5 µM; hit rate 0.093% among 330,000;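 active means percent activation above the screen-wide mean plus 3 SD, cut at about 25% in these data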
Target sequence (P55210 whole entry D23A/D198A/D206A): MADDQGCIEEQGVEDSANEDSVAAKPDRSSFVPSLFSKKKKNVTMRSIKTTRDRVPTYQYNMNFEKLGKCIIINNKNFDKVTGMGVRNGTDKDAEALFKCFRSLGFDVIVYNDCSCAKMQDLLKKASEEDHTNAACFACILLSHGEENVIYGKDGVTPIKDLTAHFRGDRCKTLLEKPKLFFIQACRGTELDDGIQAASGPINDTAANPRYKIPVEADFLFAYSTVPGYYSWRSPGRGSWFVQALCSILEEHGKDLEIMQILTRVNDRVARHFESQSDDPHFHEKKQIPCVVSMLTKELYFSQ
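Assay system: Uncleavable procaspase-7 mutant enzyme / Input: 2 µM procaspase-7 mutant as dispensed / Dosing: single nominal 8.5 µM compound dose, 0.8% DMSO final / Timing: 1 h enzyme–compound preincubation and 2 h substrate reaction, both 25 °C / Detection: p-Nitroaniline absorbance at 405 nm, read at 0 and 120 min / Replication: singlicate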
PC3 dual counter: procaspase-3 activators, counter-screen for dual procaspase-3/7 activator project, biochemical, absorbance, PC-3 D3A mutant, human; shares compounds with proCasp7 act; recombinant PC-3 D3A, Ac-DEVD-pNA absorbance 405 nm; aspartates 9, 28, 175 changed to alanine; 100% = enzyme control; activation, % at 8.5 µM; 290 tested, under 10 active;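 active means mean percent activation across triplicates above a set limit taken from the earlier primary procaspase-3 screen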
Procasp7 act: activation of procaspase-7 enzyme – biochemical, absorbance, human, dual procaspase-3/-7 activator project, confirmation; shares compounds with proCasp7 act; recombinant procaspase-7, Ac-DEVD-pNA absorbance 405 nm; D23A/D198A/D206A mutant that cannot self-cleave; activation, % at 8.5 µM; 290 tested, under 10 active;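 active means mean activation above a set limit carried over from the earlier primary screen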
Rh123 counter: fluorescence retest of MPTP screen hits in isolated mitochondria, single concentration | shares compounds with MPTP block | membrane potential, Rhodamine 123 fluorescence | inhibition, % at 10 µM | hit rate 78% among 5,000; in the data active means inhibition above about 22%
Hits are given with their value; 0 = inactive; - = not tested or not shown. The list is not random: actives were taken first. Their share in the collection is about 3.7%.

SMILES	GRIN3A LBD mod	proCasp3 act	MPTP block	aDG glyco up	proCasp7 act	PC3 dual counter	Procasp7 act	others
COc1ccc(CNCCCn2cnc3c(SC)ncnc32)cc1	-	-	0	0	-	-	-
NC(=O)c1c(NC(=O)c2ccccc2C(=O)O)sc2c1CCCC2	0	0	0	0	0	-	-
Fc1ccc(C2=NN(c3ccccc3)C(c3ccco3)C2)cc1 (stereo unspecified)	0	32	0	0	44	0	0
Cc1ccc2c(c1)C1CN(C)CCC1N2C(=O)c1cccc(S(=O)(=O)N(C)C)c1 (stereo unspecified)	0	0	0	0	0	-	-
COc1ccc(NC2=CC(=O)CC(c3ccccc3)C2)cc1 (stereo unspecified)	0	0	0	0	26	0	0
COc1ccc(-c2cc(C(=O)OCC(=O)NC(C)C)c3ccccc3n2)cc1	0	38	0	0	27	0	0
CCOc1ccc2nc(-c3cc(NC(C)=O)ccc3O)sc2c1	0	0	0	0	31	0	0
Cc1cc2c(c(=O)n1C)C(Cc1ccccc1)C(C#N)=C(N)O2 (stereo unspecified)	0	38	0	0	47	0	0
COc1cccc(C(NC(C)=O)c2nc(-c3cccc(C(=O)O)c3)cs2)c1 (stereo unspecified)	-	-	0	0	-	-	-
C[C@@H]1CCCCO[C@@H](CN(C)S(=O)(=O)c2ccccc2)[C@@H](C)CN([C@H](C)CO)C(=O)c2cc(N(C)C)ccc2O1	-	-	0	0	-	-	-
CC(NC(=O)OCc1ccccc1)C(=O)NCC1CCCO1 (stereo unspecified)	0	0	0	0	0	-	-
O=C(c1cccs1)c1ccc(-c2cccs2)s1	0	27	0	0	37	0	0
Oc1ccc(C2=NN(c3ccccc3)C(c3ccc(F)cc3)C2)cc1 (stereo unspecified)	21	0	0	0	36	0	0
NC(=S)N/N=C/c1ccc(-c2cccc([N+](=O)[O-])c2)o1	0	0	0	0	0	-	-
Cc1cc(C)c(S(=O)(=O)c2ccccc2)c(OC(=O)c2c(Cl)cc(Cl)cc2Cl)n1	0	0	0	0	26	0	0
O=C(CSc1nc2ccccc2nc1N1CCCC1)Nc1ccc(F)cc1	0	0	0	0	41	0	0
O=C(CSc1nnc(NC(=O)c2c(F)cccc2Cl)s1)Nc1ccccc1F	0	0	0	0	0	-	-
Oc1c(Cl)cc(Cl)cc1/C=N/NC(=S)NC1CC2C=CC1C2 (stereo unspecified)	12	43	89	0	40	0	0	Rh123 counter=62
CCOC(=O)C1=C(C)NC(=O)NC1c1ccc(N2CCC(c3ccccc3)=N2)cc1 (stereo unspecified)	0	31	0	0	72	0	0
Cc1ccc(C(=O)N2CCC2(C)C(=O)NC(C)C)cc1 (stereo unspecified)	-	-	0	0	-	-	-
COC(=O)[C@@]12C[C@@H](CC(=O)N3CCCC3)C(=O)N(Cc3cccc4ccccc34)C1=CCC(C)(C)C2	-	-	0	0	-	-	-
CCc1ccc(OCC(=O)NC(NC(=S)Nc2ccccc2C)C(Cl)(Cl)Cl)cc1 (stereo unspecified)	15.3	0	80.6	0	0	-	-	Rh123 counter=86.6
Cc1cc(N/N=C/c2ccc(N(C)C)cc2)nc(NCc2ccccc2)n1	0	57	60	0	32	0	0	Rh123 counter=56
Cc1cccc(C2=NN(c3ccc(Br)cc3)[C@@H](C(=O)N3CCOC3=O)[C@@H]2c2ccc(F)cc2)c1	0	35	0	0	26	0	0
C/C(=N\NC(=O)c1nnn(-c2nonc2N)c1C(C)C)c1ccncc1	0	0	0	0	0	-	-
SMILES	GRIN3A LBD mod	proCasp3 act	MPTP block	aDG glyco up	proCasp7 act	PC3 dual counter	Procasp7 act	others
O=C(NCc1cn(-c2ccccc2)nc1-c1ccccc1)c1ccc([N+](=O)[O-])cc1	0	0	53.4	0	0	-	-	Rh123 counter=62.8
O=c1oc2ccccc2cc1-c1nc2c(s1)CCCC2	0	0	0	0	96	0	0
COc1ccc(CCN2C(=O)CSCC2(C)C(=O)Nc2ccc3c(c2)OCCO3)cc1OC (stereo unspecified)	-	-	0	0	-	-	-
COc1ccc(S(=O)(=O)N2CCN(C(=O)CCOc3ccccc3)CC2)cc1OC	0	0	0	0	0	-	-
CC(C)N(CC#CCC(O)(c1ccccc1)C1CCCC1)CCO (stereo unspecified)	0	0	0	0	0	-	-
c1ccc(N2CC3CCc4ccccc4C3=N2)cc1 (stereo unspecified)	0	39	0	0	72	0	0
COCc1nnc(NC(=O)CCSc2ccccc2)s1	0	0	0	0	27	0	0
O=C(COc1cccc(Cl)c1)NNC(=S)Nc1ccccc1	0	0	0	0	0	-	-
COc1cc([N+](=O)[O-])ccc1NC(=S)Nc1cc(C(=O)OC(C)C)cc(C(=O)OC(C)C)c1	12	0	92	0	0	-	-	Rh123 counter=84
COc1cccc(-n2cc(CN(C)Cc3nc(Cc4cccc(F)c4)no3)cn2)c1	0	0	0	0	0	-	-
CC(C)(C)OC(=O)NCCCCCc1cn([C@@H](CO)C(=O)NCCCCCCCCCCC(=O)N2CCN(C(=O)OC(C)(C)C)CC2)nn1	0	0	98.8	5.8	0	-	-	Rh123 counter=108.5
Cc1ccc(CNC(=O)c2cc(=O)c3ccccc3o2)cc1	0	0	0	0	0	-	-
COc1ccc(-c2c(C#N)c(N)nc3c2CCc2ccccc2-3)cc1OC	0	34	-	-	65	0	0
CC(C)OC(=O)c1sc2nc(-c3ccccc3)ccc2c1N	0	0	0	0	34	0	0
C=CCNc1nc(-c2ccc(O)c(C(N)=O)c2)cs1	0	0	0	0	0	-	-

Source: PubChem (several laboratories)
